We go through ten compounds from ChEMBL document CHEMBL1800036, “A novel HDAC inhibitor with a hydroxy-pyrimidine scaffold” (Bioorg Med Chem Lett, 2011).

For orientation: IC50 means the midpoint of a concentration-inhibition curve.

The target in one assay is T1, Histone deacetylase 8 (Homo sapiens, UniProt Q9BY41).
T1 sequence (Q9BY41 whole entry): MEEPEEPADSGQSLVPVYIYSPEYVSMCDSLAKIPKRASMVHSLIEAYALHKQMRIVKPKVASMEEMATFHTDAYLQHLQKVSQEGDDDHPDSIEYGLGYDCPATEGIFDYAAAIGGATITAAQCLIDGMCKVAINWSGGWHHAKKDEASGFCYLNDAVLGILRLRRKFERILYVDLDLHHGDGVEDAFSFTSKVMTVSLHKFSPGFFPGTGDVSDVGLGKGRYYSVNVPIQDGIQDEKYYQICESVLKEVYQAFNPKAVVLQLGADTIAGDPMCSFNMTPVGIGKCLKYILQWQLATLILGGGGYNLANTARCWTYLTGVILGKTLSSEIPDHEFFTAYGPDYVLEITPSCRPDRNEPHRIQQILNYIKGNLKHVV
In words: Inhibition of recombinant HDAC8 assessed as inhibition of fluorogenic aminocoumarin release from substrate by trypsin-coupled biochemical assay. The method in brief: (§1)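 Trypsin-coupled fluorogenic assay. Substrate is an acetylated lysine tripeptide amide-linked to aminocoumarin (AMC). HDAC deacetylation allows trypsin to release AMC, and the fluorescence increase is read. Compound was tested at various concentrations and normalized to a DMSO control. IC50 was derived by non-linear regression fit.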

A further assay has as its target Histone deacetylase 9 (Homo sapiens, UniProt Q9UKV0). In words: Inhibition of recombinant HDAC9 assessed as inhibition of fluorogenic aminocoumarin release from substrate by trypsin-coupled biochemical assay. The method in brief: as §1
In assay [1] the target is T2, Protein deacetylase HDAC6 (Homo sapiens, UniProt Q9UBN7).
T2 sequence (Q9UBN7 whole entry): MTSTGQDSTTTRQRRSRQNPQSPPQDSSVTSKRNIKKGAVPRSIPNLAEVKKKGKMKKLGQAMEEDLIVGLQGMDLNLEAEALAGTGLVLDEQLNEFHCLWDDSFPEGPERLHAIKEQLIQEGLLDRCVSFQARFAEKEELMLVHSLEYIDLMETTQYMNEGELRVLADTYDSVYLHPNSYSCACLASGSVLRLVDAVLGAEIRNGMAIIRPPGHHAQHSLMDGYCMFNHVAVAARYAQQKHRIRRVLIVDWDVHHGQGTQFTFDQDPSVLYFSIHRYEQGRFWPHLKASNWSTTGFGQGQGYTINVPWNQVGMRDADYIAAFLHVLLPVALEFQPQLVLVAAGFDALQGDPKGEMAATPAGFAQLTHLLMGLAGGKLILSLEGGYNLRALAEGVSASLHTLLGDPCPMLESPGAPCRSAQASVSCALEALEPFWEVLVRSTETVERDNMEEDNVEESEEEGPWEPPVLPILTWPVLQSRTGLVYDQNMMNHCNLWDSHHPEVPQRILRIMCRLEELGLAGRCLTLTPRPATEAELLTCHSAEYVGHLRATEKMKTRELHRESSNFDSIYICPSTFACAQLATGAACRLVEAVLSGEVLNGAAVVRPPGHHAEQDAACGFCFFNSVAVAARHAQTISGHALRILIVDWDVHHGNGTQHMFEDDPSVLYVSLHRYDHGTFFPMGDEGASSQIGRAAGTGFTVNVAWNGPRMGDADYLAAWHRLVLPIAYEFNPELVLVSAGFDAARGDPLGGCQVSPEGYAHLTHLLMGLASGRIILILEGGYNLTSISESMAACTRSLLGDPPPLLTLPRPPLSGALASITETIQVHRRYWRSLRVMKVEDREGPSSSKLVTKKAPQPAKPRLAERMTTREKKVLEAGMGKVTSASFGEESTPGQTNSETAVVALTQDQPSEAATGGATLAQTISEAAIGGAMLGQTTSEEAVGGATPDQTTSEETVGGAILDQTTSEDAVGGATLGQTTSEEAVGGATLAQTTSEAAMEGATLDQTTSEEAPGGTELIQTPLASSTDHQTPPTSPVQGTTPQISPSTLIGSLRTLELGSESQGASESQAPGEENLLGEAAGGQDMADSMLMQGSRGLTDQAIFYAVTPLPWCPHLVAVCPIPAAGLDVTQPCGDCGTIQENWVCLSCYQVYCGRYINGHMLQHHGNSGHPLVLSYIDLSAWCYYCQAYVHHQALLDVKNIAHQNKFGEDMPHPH
Description: Inhibition of recombinant HDAC6 assessed as inhibition of fluorogenic aminocoumarin release from substrate by trypsin-coupled biochemical assay. The method in brief:
as §1

The target of a further assay is Histone deacetylase 1 (Homo sapiens, UniProt Q13547). Description: Inhibition of recombinant HDAC1 assessed as inhibition of fluorogenic aminocoumarin release from substrate by trypsin-coupled biochemical assay. The method in brief: as §1
Chain of Histone deacetylase 1 (Q13547 whole entry): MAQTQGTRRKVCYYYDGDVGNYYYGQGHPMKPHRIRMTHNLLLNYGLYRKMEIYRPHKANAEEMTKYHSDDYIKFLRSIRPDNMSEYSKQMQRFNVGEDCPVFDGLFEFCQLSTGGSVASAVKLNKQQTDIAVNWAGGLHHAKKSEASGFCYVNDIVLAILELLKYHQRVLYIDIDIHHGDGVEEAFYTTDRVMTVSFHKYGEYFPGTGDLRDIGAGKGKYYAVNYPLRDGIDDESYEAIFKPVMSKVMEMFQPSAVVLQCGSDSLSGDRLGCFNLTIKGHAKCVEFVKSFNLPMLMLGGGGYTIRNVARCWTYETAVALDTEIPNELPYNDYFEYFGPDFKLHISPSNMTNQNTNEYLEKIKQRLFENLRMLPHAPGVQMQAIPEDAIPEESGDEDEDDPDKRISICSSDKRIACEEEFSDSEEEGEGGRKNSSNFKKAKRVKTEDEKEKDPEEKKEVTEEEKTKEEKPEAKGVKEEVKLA
Another assay addresses Histone deacetylase 5 (Homo sapiens, UniProt Q9UQL6). In words: Inhibition of recombinant HDAC5 assessed as inhibition of fluorogenic aminocoumarin release from substrate by trypsin-coupled biochemical assay. In a few lines: as §1
Another assay addresses Histone deacetylase 2 (Homo sapiens, UniProt Q92769). In words: Inhibition of recombinant HDAC2 assessed as inhibition of fluorogenic aminocoumarin release from substrate by trypsin-coupled biochemical assay.
For the next assay, the target named is Histone deacetylase 4 (Homo sapiens, UniProt P56524). Description: Inhibition of recombinant HDAC4 assessed as inhibition of fluorogenic aminocoumarin release from substrate by trypsin-coupled biochemical assay. In a few lines:
as §1

In another assay the target is Histone deacetylase 3 (Homo sapiens, UniProt O15379). In words: Inhibition of recombinant HDAC3 assessed as inhibition of fluorogenic aminocoumarin release from substrate by trypsin-coupled biochemical assay. In a few lines:
as §1

The target of another assay is T3, Histone deacetylase 7 (Homo sapiens, UniProt Q8WUI4).
T3 sequence (Q8WUI4 whole entry): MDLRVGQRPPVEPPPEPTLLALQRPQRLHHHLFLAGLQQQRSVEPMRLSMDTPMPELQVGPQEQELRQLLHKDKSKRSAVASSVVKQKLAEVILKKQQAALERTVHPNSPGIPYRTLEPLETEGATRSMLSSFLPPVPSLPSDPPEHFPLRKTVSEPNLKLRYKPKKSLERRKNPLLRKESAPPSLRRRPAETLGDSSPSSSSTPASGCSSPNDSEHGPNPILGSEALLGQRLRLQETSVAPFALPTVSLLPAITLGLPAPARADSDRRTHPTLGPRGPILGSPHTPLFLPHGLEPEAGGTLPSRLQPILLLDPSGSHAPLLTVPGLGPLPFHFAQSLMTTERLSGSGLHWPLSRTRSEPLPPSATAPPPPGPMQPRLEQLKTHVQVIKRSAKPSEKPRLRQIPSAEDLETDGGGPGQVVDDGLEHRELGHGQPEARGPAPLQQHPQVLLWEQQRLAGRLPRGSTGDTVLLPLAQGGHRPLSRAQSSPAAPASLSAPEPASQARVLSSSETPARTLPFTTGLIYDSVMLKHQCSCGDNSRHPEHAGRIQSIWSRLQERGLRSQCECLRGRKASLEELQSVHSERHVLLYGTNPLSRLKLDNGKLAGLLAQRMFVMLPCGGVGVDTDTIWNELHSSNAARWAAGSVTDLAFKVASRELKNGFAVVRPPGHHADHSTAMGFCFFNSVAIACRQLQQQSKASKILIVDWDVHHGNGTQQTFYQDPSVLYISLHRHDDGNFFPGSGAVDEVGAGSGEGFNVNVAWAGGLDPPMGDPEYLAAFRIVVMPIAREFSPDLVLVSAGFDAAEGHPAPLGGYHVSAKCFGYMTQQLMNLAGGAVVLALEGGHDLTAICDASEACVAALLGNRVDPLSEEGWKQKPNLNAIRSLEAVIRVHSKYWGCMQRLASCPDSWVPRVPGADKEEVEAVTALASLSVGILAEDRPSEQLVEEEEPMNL
In words: Inhibition of recombinant HDAC7 assessed as inhibition of fluorogenic aminocoumarin release from substrate by trypsin-coupled biochemical assay.

SMILES strings stand for the structures.

Chain of Histone deacetylase 2 (Q92769 whole entry): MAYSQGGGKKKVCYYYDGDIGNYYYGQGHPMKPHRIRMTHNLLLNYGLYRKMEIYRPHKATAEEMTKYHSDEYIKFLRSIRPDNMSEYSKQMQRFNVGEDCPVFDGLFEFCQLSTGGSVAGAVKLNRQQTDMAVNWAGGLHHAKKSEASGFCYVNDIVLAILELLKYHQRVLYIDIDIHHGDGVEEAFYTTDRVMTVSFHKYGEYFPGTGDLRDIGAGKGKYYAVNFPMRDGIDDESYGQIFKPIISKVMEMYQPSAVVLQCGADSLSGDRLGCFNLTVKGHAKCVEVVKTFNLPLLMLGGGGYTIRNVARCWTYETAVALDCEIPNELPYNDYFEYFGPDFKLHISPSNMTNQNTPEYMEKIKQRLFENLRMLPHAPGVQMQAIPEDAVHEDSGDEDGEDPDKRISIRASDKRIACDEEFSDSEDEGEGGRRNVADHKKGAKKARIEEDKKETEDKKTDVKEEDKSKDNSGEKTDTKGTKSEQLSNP
Chain of Histone deacetylase 3 (O15379 whole entry): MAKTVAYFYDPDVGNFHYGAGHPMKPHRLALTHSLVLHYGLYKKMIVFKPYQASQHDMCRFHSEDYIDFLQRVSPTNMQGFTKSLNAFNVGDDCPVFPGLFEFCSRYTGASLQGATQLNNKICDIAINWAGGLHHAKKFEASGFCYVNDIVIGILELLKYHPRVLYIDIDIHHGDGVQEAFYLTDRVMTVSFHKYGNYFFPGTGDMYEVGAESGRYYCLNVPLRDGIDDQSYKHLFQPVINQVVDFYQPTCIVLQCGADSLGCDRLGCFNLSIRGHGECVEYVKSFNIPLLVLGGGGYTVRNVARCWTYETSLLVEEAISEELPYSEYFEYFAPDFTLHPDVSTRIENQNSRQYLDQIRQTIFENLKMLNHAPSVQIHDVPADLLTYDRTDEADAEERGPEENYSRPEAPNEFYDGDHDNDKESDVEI
Chain of Histone deacetylase 5 (Q9UQL6 whole entry): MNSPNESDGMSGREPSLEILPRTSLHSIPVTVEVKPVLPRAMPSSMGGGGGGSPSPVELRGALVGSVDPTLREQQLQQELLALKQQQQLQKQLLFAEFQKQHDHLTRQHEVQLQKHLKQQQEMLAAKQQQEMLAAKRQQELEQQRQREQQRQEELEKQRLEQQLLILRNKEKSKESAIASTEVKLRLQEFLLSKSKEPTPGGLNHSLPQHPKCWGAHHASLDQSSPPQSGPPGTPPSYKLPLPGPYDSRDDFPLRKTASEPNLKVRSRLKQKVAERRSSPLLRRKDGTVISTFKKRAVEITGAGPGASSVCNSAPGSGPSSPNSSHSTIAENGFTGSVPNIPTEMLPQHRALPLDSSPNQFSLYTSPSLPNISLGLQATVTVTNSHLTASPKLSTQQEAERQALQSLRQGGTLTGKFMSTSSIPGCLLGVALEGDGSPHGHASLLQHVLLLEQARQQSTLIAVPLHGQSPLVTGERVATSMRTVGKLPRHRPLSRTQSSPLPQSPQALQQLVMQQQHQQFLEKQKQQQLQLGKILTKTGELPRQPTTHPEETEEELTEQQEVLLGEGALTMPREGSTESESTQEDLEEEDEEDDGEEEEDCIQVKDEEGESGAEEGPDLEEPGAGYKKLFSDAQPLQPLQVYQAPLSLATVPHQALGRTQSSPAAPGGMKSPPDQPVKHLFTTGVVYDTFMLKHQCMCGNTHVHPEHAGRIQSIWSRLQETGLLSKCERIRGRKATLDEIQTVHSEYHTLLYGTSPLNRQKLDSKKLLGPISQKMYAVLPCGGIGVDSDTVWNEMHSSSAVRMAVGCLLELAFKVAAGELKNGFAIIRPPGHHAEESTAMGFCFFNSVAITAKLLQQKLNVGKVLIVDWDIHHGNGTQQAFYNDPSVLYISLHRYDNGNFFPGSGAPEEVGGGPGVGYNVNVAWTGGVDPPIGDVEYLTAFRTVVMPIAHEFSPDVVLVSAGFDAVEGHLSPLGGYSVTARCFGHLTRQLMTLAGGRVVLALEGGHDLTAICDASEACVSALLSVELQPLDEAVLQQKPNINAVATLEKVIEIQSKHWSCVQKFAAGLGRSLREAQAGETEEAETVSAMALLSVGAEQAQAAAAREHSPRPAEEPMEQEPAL
Chain of Histone deacetylase 4 (P56524 whole entry): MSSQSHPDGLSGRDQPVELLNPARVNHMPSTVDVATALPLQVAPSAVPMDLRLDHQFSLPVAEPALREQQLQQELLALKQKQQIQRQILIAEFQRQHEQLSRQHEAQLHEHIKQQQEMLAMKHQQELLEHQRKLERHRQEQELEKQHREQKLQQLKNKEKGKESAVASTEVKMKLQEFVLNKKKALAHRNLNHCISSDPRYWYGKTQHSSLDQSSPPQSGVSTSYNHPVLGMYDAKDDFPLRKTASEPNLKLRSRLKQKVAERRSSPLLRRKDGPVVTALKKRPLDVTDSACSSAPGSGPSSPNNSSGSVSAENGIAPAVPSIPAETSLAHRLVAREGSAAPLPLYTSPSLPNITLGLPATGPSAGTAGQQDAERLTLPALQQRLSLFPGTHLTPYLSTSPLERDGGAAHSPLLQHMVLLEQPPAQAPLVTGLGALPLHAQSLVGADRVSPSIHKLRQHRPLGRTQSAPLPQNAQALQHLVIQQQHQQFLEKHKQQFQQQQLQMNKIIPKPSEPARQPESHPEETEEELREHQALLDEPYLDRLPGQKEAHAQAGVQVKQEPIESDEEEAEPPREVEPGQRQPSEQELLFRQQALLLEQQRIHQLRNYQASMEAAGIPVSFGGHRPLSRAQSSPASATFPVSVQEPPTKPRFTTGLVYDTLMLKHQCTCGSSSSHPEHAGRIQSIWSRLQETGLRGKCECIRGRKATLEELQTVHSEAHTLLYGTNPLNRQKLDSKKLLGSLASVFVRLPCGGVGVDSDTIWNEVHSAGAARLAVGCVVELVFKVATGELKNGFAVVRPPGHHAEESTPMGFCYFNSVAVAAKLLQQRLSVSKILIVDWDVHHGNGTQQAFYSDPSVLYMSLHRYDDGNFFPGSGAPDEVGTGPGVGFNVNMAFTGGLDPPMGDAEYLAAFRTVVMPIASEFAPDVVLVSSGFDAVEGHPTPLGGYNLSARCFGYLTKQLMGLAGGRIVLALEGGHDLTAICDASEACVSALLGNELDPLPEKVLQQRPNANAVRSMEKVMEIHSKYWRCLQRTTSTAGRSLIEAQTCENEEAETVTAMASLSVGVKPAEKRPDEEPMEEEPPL
Chain of Histone deacetylase 9 (Q9UKV0 whole entry): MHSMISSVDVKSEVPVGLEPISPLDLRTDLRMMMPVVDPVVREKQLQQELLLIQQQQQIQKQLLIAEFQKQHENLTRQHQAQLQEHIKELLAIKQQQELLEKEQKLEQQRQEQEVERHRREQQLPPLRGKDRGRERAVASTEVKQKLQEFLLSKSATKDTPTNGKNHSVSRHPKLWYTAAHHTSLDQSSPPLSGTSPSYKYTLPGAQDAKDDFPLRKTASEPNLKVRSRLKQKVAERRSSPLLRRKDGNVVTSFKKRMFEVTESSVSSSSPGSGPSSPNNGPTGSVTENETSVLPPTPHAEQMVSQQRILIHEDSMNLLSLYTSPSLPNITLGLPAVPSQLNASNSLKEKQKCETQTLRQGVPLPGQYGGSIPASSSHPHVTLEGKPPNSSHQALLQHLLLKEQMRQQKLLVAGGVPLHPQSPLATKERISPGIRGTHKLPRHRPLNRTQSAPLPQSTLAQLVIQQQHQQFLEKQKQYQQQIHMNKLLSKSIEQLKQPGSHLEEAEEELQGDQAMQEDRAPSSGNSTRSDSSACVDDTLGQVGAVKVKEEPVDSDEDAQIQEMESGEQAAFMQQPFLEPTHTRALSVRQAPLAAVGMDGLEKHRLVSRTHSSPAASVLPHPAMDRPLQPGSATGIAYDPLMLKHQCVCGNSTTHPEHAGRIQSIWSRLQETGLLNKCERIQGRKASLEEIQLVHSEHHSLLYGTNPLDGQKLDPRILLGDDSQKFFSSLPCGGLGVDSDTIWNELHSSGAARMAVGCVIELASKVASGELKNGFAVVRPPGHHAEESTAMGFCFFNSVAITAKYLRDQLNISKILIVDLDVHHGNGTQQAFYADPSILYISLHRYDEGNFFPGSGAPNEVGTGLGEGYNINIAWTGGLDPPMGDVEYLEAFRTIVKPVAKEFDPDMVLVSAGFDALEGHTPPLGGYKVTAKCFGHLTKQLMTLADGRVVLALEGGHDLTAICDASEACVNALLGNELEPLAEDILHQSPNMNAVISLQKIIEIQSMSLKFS

With `Cc1cc(=O)[nH]c(SCC(=O)NCCCCCCc2ccccc2)n1`, the IC50 (at Histone deacetylase 8; on Histone deacetylase 9; in assay [1]; on Histone deacetylase 1; on Histone deacetylase 5; at Histone deacetylase 2) was above 100 µM in each case. Besides, the IC50 on Histone deacetylase 4, on Histone deacetylase 3 and on Histone deacetylase 7 was above 100 µM throughout.
For the compound `Cc1cc(O)nc(SCC(=O)c2ccccc2)n1`, the IC50 (at Histone deacetylase 8; on Histone deacetylase 9; in assay [1]; at Histone deacetylase 1; on Histone deacetylase 5; on Histone deacetylase 2) was above 100 µM throughout. Also, the IC50 at Histone deacetylase 4 is above 100 µM; at Histone deacetylase 3, above 100 µM; on Histone deacetylase 7, 13.7 µM.
In the case of `CC(=O)Nc1ccc(C(=O)COc2cc(C)cc(=O)[nH]2)cc1`, the IC50 (on Histone deacetylase 8; at Histone deacetylase 9; in assay [1]; on Histone deacetylase 1; on Histone deacetylase 5; on Histone deacetylase 2) was above 100 µM each time. The IC50 on Histone deacetylase 4, at Histone deacetylase 3 and at Histone deacetylase 7 was above 100 µM in each case.
In the case of `CC(=O)Nc1ccc(C(=O)CSc2nccc(C)n2)cc1`, the IC50 (at Histone deacetylase 8; on Histone deacetylase 9; in [1]; on Histone deacetylase 1; at Histone deacetylase 5; at Histone deacetylase 2) was above 100 µM throughout. Besides, the IC50 at Histone deacetylase 4, at Histone deacetylase 3 and on Histone deacetylase 7 was above 100 µM in each case.
`Cc1cc(O)nc(SCC(=O)c2cccs2)n1`: the IC50 at Histone deacetylase 8 is above 100 µM; at Histone deacetylase 9, above 100 µM; in assay [1], 24.8 µM; at Histone deacetylase 1, above 100 µM; at Histone deacetylase 5, above 100 µM; at Histone deacetylase 2, above 100 µM. The IC50 on Histone deacetylase 4, on Histone deacetylase 3 and at Histone deacetylase 7 was above 100 µM throughout.
Consider `Cc1cc(O)nc(SCC(=O)C(C)(C)C)n1`, for which the IC50 (at Histone deacetylase 8; at Histone deacetylase 9; in assay [1]; on Histone deacetylase 1; on Histone deacetylase 5; on Histone deacetylase 2) was above 100 µM each time. Further, the IC50 at Histone deacetylase 4, on Histone deacetylase 3 and at Histone deacetylase 7 was above 100 µM in each case.
In the case of `Cc1cc(=O)[nH]c(SCC(=O)c2ccc3c(c2)OCCO3)n1`, the IC50 (at Histone deacetylase 8; on Histone deacetylase 9; in assay [1]; on Histone deacetylase 1; at Histone deacetylase 5; at Histone deacetylase 2) was above 100 µM each time. For the same compound, the IC50 on Histone deacetylase 4, on Histone deacetylase 3 and at Histone deacetylase 7 was above 100 µM each time.
Take `CC(=O)CSc1nc(C)cc(=O)[nH]1`: the IC50 (at Histone deacetylase 8; at Histone deacetylase 9; in assay [1]; on Histone deacetylase 1; at Histone deacetylase 5; at Histone deacetylase 2) was above 100 µM throughout. Also, the IC50 at Histone deacetylase 4, at Histone deacetylase 3 and on Histone deacetylase 7 was above 100 µM each time.
`CC(=O)N(C)c1ccc(C(=O)CSc2nc(C)cc(O)n2)cc1`: the IC50 (at Histone deacetylase 8; on Histone deacetylase 9; in [1]; at Histone deacetylase 1; at Histone deacetylase 5; at Histone deacetylase 2) was above 100 µM in each case. Also, the IC50 at Histone deacetylase 4, on Histone deacetylase 3 and at Histone deacetylase 7 was above 100 µM in each case.
Consider `COc1ccc(C(=O)CSc2nc(C)cc(O)n2)cc1`, for which the IC50 on Histone deacetylase 8 was above 100 µM; at Histone deacetylase 9, above 100 µM; in [1], 60.9 µM; at Histone deacetylase 1 it was above 100 µM; on Histone deacetylase 5 it was above 100 µM; at Histone deacetylase 2, above 100 µM. Besides, the IC50 on Histone deacetylase 4, at Histone deacetylase 3 and at Histone deacetylase 7 was above 100 µM throughout.
